These results are taken from ChEMBL document CHEMBL2069243, “Synthesis and SAR of pyridothiazole substituted pyrimidine derived HCV replication inhibitors” (Bioorg Med Chem Lett, 2012).

Where only a bound is given, the exact number is not on record here.

Data set [1] can be described thus: Drug uptake in rat liver at 10 mg/kg, po at 6 hrs. It is filed as ADME, organism-based. More on the design: dose 10 mg/kg, route oral. Particulars: read-out: Drug uptake. The essentials: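 Rats were dosed orally at 10 mpk in 0.4% methylcellulose, n=2. Animals were sacrificed at 6 h, and liver was harvested and processed to measure compound concentration (liver C6 h).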

Data set [2] is described as follows: AUC (0 to 6 hrs) in rat at 10 mg/kg, po. It is filed as ADME, organism-based. More on the design: time < 6 hr, dose 10 mg/kg, route oral. Particulars: plasma. The essentials:
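Rats were dosed orally at 10 mpk in 0.4% methylcellulose, n=2 per compound. Plasma was sampled at 8 time points up to 6 h, and exposure was reported as AUC0-6 h.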

A short description of data set [3]: Cytotoxicity against human hepatoma cells assessed as decrease in GADPH RNA level after 3 days by Rt-PCR analysis. It is filed as cell-based.
Data set [4] is described as follows: Cytotoxicity against human hepatoma cells after 3 days by MTS assay. It is filed as cell-based. The procedure, abridged:
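MTS cell proliferation assay on replicon cells handled as in the replicon activity assay (seeded one day before, 0.5% DMSO, 10% FBS, serial dilutions), read 3 days after dosing. CC50 is the concentration giving 50% inhibition relative to vehicle-treated cells.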
In general terms: Tetrazolium dyes change colour on reduction, which living cells bring about.

In data set [5] the test system is Hepatitis C virus. As to the kind of experiment: Antiviral activity against Hepatitis C virus 1b con1 infected in human hepatoma cells assessed as decrease in replicon RNA level after 3 days by RT-PCR analysis. It is filed as functional, organism-based, Hepacivirus hominis. The settings on record: genotype 1b Con1, 72 h. The procedure, abridged:
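Con1 genotype 1b replicon cells were seeded at 5000 cells/well one day before treatment. Compound in DMSO was added (final 0.5% DMSO, 10% FBS) as 10 serial twofold dilutions in triplicate. Cells were harvested 3 days after dosing. Replicon RNA was quantified by real-time RT-PCR (Taqman), normalized to GAPDH RNA, and EC50 was calculated.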
(A replicon is a self-replicating genome or part of one, used to study replication in cells.)

Data set [6] can be described thus: Cytotoxicity against human hepatoma cells assessed as inhibition of [14C]thymidine incorporation after 3 days by TopCount analysis. The data set is classed as cell-based. The procedure, abridged:
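Replicon cells were seeded in scintillating microplates one day before treatment. Compound dilutions in triplicate were added with [methyl-14C]-thymidine (final 0.5 uCi/mL) and incubated 3 days. Incorporated label was counted by scintillation proximity. DNA CC50 is the concentration giving 50% inhibition of thymidine incorporation versus vehicle-treated cells.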
A general note: Dividing cells build labelled thymidine or BrdU into new DNA.

Data set [7] is described as follows: Half life in rat at 10 mg/kg, po. The data set is classed as ADME, organism-based. More on the design: dose 10 mg/kg, route oral. Particulars: in vivo.
Data set [8] can be described thus: Oral bioavailability in dog at 3 mg/kg. It is filed as ADME, organism-based, Canis lupus familiaris. Particulars: in vivo.
Data set [9] deals with Hepatitis C virus. In words: Antiviral activity against Hepatitis C virus 2a by replicon-based assay. The settings on record: genotype 2a. It is filed as functional, organism-based, Hepacivirus hominis.
A short description of data set [10]: AUC (0 to 24 hrs) in rat at 10 mg/kg, po. The data set is classed as ADME, organism-based. More on the design: time < 24 hr, dose 10 mg/kg, route oral. The settings on record: plasma.
Data set [11] is described as follows: Oral bioavailability in monkey at 3 mg/kg. The data set is classed as ADME, organism-based, Macaca mulatta. Particulars: rhesus monkey, in vivo.
The nature of data set [12]: AUC in dog at 3 mg/kg, po. The data set is classed as ADME, organism-based, Canis lupus familiaris. Particulars: plasma. Set-up: dose 3 mg/kg, route oral. The essentials: (§1)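 Oral dosing of the HCl salt at 3 mpk; plasma AUC reported in µM.h.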
For a further data set, the target named is Cytochrome P450 2C9 (Homo sapiens, UniProt P11712). As to the kind of experiment: Inhibition of CYP2C9. The data set is classed as ADME.
Data set [13] in a line: Half life in dog at 3 mg/kg, po. The data set is classed as ADME, organism-based, Canis lupus familiaris. Set-up: dose 3 mg/kg, route oral. The settings on record: in vivo.
Data set [14] is described as follows: Half life in monkey at 3 mg/kg, po. More on the design: dose 3 mg/kg, route oral. Particulars: rhesus monkey, in vivo. The data set is classed as ADME, organism-based, Macaca mulatta.
Data set [15] in a line: Clearance in monkey at 3 mg/kg, po. It is filed as ADME, organism-based, Macaca mulatta. More on the design: dose 3 mg/kg, route oral. The settings on record: rhesus monkey, in vivo.
The target of another data set is Cytochrome P450 3A4 (Homo sapiens, UniProt P08684). In words: Inhibition of CYP3A4. It is filed as ADME.
Data set [16] in a line: Oral bioavailability in rat at 10 mg/kg. The data set is classed as ADME, organism-based. The settings on record: in vivo.
A further data set deals with Cytochrome P450 2D6 (Homo sapiens, UniProt P10635). In words: Inhibition of CYP2D6. It is filed as ADME.
Data set [17] in a line: Clearance in dog at 3 mg/kg, po. The data set is classed as ADME, organism-based, Canis lupus familiaris. Set-up: dose 3 mg/kg, route oral. The settings on record: in vivo.
Data set [18] is described as follows: AUC in monkey at 3 mg/kg, po. It is filed as ADME, organism-based, Macaca mulatta. Set-up: dose 3 mg/kg, route oral. Particulars: rhesus monkey, plasma. The essentials: as §1
Data set [19] concerns Hepatitis C virus. As to the kind of experiment: Antiviral activity against Hepatitis C virus 1a by replicon-based assay. The data set is classed as functional, organism-based, Hepacivirus hominis. Particulars: subtype 1a.
Data set [20] is described as follows: Clearance in rat at 10 mg/kg, po. It is filed as ADME, organism-based. More on the design: dose 10 mg/kg, route oral. The settings on record: in vivo.

Cytochrome P450 3A4, sequence (P08684 whole entry): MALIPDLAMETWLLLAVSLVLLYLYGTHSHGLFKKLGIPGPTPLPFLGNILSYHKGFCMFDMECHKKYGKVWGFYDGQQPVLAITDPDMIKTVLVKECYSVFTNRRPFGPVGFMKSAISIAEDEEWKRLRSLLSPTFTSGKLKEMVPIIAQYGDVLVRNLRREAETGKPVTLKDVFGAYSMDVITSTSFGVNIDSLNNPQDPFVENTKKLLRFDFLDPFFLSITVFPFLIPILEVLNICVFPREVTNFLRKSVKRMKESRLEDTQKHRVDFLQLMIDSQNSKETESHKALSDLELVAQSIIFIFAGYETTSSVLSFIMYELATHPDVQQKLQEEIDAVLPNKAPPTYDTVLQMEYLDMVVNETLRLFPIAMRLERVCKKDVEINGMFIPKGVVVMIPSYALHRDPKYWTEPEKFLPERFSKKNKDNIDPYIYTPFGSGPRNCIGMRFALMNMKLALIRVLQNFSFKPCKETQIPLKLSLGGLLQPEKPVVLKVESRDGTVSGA
Cytochrome P450 2D6, sequence (P10635 whole entry): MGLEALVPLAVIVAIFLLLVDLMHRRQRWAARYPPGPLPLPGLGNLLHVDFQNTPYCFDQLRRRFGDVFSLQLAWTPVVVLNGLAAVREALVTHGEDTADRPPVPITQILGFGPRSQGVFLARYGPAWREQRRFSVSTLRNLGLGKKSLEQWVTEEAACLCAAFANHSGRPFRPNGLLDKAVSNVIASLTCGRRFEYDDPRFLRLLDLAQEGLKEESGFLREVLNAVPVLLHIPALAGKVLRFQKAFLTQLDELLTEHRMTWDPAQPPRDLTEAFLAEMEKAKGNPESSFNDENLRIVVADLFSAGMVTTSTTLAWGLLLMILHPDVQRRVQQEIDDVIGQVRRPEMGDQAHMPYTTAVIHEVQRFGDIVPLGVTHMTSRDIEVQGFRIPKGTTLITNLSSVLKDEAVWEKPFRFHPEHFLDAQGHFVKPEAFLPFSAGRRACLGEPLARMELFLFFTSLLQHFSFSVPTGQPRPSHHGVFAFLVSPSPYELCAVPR
Cytochrome P450 2C9, sequence (P11712 whole entry): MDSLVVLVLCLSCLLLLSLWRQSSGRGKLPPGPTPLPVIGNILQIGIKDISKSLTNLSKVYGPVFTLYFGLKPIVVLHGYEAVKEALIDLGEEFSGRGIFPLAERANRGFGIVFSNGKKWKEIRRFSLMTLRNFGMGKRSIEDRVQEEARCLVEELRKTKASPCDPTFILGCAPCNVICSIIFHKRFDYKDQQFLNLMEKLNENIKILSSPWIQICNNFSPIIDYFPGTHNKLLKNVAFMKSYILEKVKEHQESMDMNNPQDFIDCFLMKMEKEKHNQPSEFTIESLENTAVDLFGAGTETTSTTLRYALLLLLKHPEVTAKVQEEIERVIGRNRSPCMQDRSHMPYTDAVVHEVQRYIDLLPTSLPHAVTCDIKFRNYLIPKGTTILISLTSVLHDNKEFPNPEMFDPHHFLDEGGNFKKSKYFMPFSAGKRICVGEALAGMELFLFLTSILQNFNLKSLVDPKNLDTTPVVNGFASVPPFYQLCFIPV

With `Cc1nc(N[C@H](C)c2ccc(OC(F)(F)F)cc2)nc(N[C@@H]2C[C@H](CO)[C@@H](O)[C@H]2O)c1-c1nc2c(C3CCC3)nccc2s1`, the concentration at 6 h in data set [1] came out at 4900 ng/g. Moreover, the AUC(0-t) at 6 h in data set [2] is 3300 nM·h. Moreover, the CC50 at 72 h in [3] and in data set [4] was 5 µM each time. For the same compound, in the data set with Hepatitis C virus [5], the EC50 was 0.016 µM.
With `Cc1nc(N[C@H](C)c2ccc(OC(F)(F)F)cc2)nc(N[C@@H]2C[C@H](CO)[C@@H](O)[C@H]2O)c1-c1nc2c(C3CC3)nccc2s1.Cl`, the concentration at 6 h in data set [1] turned out to be 11000 ng/g. The values for the 50% cytotoxic concentration (CC50) at 72 h in [6], in data set [3] and in data set [4] were over 25 µM, 25 µM and over 25 µM, respectively. Further, the half-life is 5 h in data set [7], 5.2 h in data set [13] and 4.4 h in [14]. Moreover, the bioavailability in data set [8] worked out at 32%; in data set [11], 12%; in [16], 18%. The EC50 in the data set on Hepatitis C virus [9] came out at 0.18 µM; with Hepatitis C virus [5] it was 0.06 µM; in the data set with Hepatitis C virus [19], 0.4 µM. This compound came in with an AUC(0-t) at 24 h in [10] of 5200 nM·h. The AUC in [12] turned out to be 5100 nM·h; in [18], 1300 nM·h. Also, the INH at Cytochrome P450 2C9, on Cytochrome P450 3A4 and on Cytochrome P450 2D6 was over 20 µM in each case. The CL/F in data set [15] was 0.432 L/h/kg; in data set [17], 0.252 L/h/kg; in [20], 0.66 L/h/kg.
On to `Cc1nc(N[C@H](C)c2ccc(OC(F)(F)F)cc2)nc(N[C@@H]2C[C@H](CO)[C@@H](O)[C@H]2O)c1-c1nc2c(CCC#N)nccc2s1`, for which the concentration at 6 h in [1] is 16 ng/g. Moreover, the AUC(0-t) at 6 h in data set [2] is 400 nM·h. For the same compound, the CC50 at 72 h in data set [3] and in data set [4] was 12 µM in each case. Besides, the EC50 in the data set with Hepatitis C virus [5] was 0.034 µM.
Consider `Cc1cc2sc(-c3c(C)nc(N[C@H](C)c4ccc(OC(F)(F)F)cc4)nc3N[C@@H]3C[C@H](CO)[C@@H](O)[C@H]3O)nc2c(C)n1`, for which the concentration at 6 h in data set [1] was determined as 9800 ng/g. For the same compound, the AUC(0-t) at 6 h in data set [2] stood at 5600 nM·h. Further, the CC50 at 72 h in data set [3] turned out to be 20 µM; in data set [4], 12 µM. For the same compound, the EC50 in the data set with Hepatitis C virus [5] came out at 0.043 µM.
Regarding `CCc1nc(C)cc2sc(-c3c(C)nc(N[C@H](C)c4ccc(OC(F)(F)F)cc4)nc3N[C@@H]3C[C@H](CO)[C@@H](O)[C@H]3O)nc12`, the concentration at 6 h in [1] was found to be 257 ng/g. In [2], the AUC(0-t) at 6 h worked out at 25000 nM·h. Besides, the values for the CC50 at 72 h in [3] and in data set [4] were 23 µM and 24 µM, respectively. In addition, the EC50 in the data set with Hepatitis C virus [5] came to 0.264 µM.
On to `Cc1nc(N[C@H](C)c2ccc(OC(F)(F)F)cc2)nc(N[C@@H]2C[C@H](CO)[C@@H](O)[C@H]2O)c1-c1nc2cnccc2s1`, for which the concentration at 6 h in [1] worked out at 1800 ng/g. The CC50 at 72 h in data set [6] was 6 µM; in [3] it was 25 µM; in [4] it was over 25 µM. In addition, the AUC(0-t) at 6 h in data set [2] was determined as 1600 nM·h. Besides, the EC50 with Hepatitis C virus [5] worked out at 0.016 µM.
As to `Cc1nc(N[C@H](C)c2ccc(OC(F)(F)F)cc2)nc(N[C@@H]2C[C@H](CO)[C@@H](O)[C@H]2O)c1-c1nc2c(C)nccc2s1.Cl`, the concentration at 6 h in data set [1] stood at 2820 ng/g. In addition, the figures for the CC50 at 72 h in data set [6], in data set [3] and in [4] were over 25 µM, 25 µM and over 25 µM, respectively. In addition, the half-life in data set [7] was 2.5 h; in data set [13], 4.2 h; in data set [14] it was 3.3 h. For the same compound, the bioavailability in [8] was found to be 31%; in [11] it was 7%; in [16] it was 15%. For the same compound, the EC50 in the data set with Hepatitis C virus [9] was determined as 0.08 µM; in the data set with Hepatitis C virus [5] it was 0.016 µM; in the data set with Hepatitis C virus [19] it was 0.07 µM. For the same compound, the AUC(0-t) at 24 h in data set [10] turned out to be 1100 nM·h. The AUC in [12] is 2900 nM·h; in data set [18] it was 300 nM·h. Also, the INH on Cytochrome P450 2C9, on Cytochrome P450 3A4 and at Cytochrome P450 2D6 was over 20 µM each time. The CL/F in data set [15] was 1.2 L/h/kg; in data set [17], 0.588 L/h/kg; in [20], 2.4 L/h/kg.

What is called AUC(0-t) is the area under the concentration-time curve up to a stated or last time point. The term CC50 denotes the concentration giving 50% cytotoxicity. In general, EC50 refers to the concentration that produces a half-maximal response. By half-life is commonly meant the time needed for the level to fall by half in the phase considered. In general, bioavailability refers to the share of a dose that reaches the circulation, judged against a reference dose that is usually intravenous. As usually defined, the AUC is the area under the concentration-time curve, a measure of exposure. By CL/F is commonly meant clearance divided by bioavailability, as obtained after extravascular dosing.
